# Bioassay records as filed in PubChem.
# Efflux pump mplx – blocks antifungal efflux pumps in multiplex yeast assay. inhibition, % at 10 µM. 330,000 compounds, 0.44% hits. S. cerevisiae Candida pump triplex, Nile Red efflux. AID 485275;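 active means plate passing quality check with inhibition over a set limit, or well fluorescence over plate mean plus 4 SD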;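 further: Nile Red retained in pooled yeast measured as flow cytometry median fluorescence; 0% = buffer negative control and 100% = Enniatin B positive control; higher means more Nile Red kept so more efflux inhibition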
# Rtt109 Vps75 – inhibitors of Candida albicans Rtt109/Vps75 histone acetyltransferase; purified Rtt109/Vps75, ThioGlo CoA-SH fluorescence, 4 h; inhibition, % at 34.9 µM; 330,000 compounds, 0.16% hits; Q5AAJ8;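 active means inhibition of at least 50% in every replicate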
# ARFGAP1 inh – rat ARFGAP1 inhibition; Q62848; Arfgap1-stimulated ARF1 GTP hydrolysis, GDP FP detection; inhibition, % at 16.5 µM; 360,000 compounds, 0.26% hits; AID 651572;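 active means inhibition above a per-plate limit, mean inhibition of low control wells plus 3 SD, cut at about 25% in these data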;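 further: 0% = DMSO wells with enzyme and 100% = wells lacking Arfgap1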
# Target sequence (Q62848 1-136 limits assumed): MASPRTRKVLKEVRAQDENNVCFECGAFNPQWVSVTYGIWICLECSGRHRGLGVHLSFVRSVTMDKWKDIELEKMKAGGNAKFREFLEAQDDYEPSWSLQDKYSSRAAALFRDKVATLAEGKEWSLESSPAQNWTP
#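 System: truncated rat Arfgap1 GAP domain / Medium: HEPES-based buffer, pH 7.5 / Also added: N-terminally truncated human ARF1-GTP substrate / Incubation: enzyme reaction 120 min at 25 °C after 20 min preincubation / Measured by: FP of antibody-bound GDP Alexa 633 tracer, ex 620/em 688 nm / Replicates: singlicate, each compound tested once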
# FGF22 binding – shifts melting point of recombinant human FGF22 | Q9HCT0 | recombinant FGF22 thermal shift, SYPRO orange fluorescence; percent of sucrose octasulfate shift, DMSO zero | activity (Tm shift, normalised), % at 9.99 µM | 340,000 compounds, 1.5% hits | AID 651658;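 active means mean Tm shift, scaled 0 neutral to 100 positive control, at about 1.3% or above, every replicate too, limit read from the data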
# Target sequence (Q9HCT0 whole entry, looked up): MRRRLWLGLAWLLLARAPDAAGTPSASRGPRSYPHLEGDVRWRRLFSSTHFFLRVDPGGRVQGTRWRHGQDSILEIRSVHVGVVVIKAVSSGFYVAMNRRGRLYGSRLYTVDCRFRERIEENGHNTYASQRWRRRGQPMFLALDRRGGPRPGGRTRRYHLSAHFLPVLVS
# ASAP1 inh – inhibitors of human ASAP1 ArfGAP activity. Q9ULH1. ASAP1-stimulated ARF1 GTP hydrolysis, GDP FP detection. inhibition, % at 16.5 µM. 360,000 compounds, 0.19% hits; in the data active means inhibition above about 25%;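 further: 0% = vehicle with enzyme and substrate and 100% = no enzyme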
# * hit, by the source's call; · = not tested or not shown. In the library only some 1.9% were active in any assay of this set; here they are far more common.
SMILES,Efflux pump mplx,Rtt109 Vps75,ARFGAP1 inh,FGF22 binding,ASAP1 inh
CCN(CC(=O)Nc1c(F)cccc1F)C(=O)CCc1ccc(OC)cc1,0,2,2,44*,13
COc1cc(C(=O)Nc2nnc(SC)s2)c([N+](=O)[O-])cc1OC,0,0,-9,44*,13
CCCCn1c(N)c(N(CC)C(=O)c2cc(Br)ccc2Cl)c(=O)[nH]c1=O,0,0,-7,44*,-12
COc1cc(C(=O)NC2CC(C)(C)Cc3c2cnn3-c2ccccc2)cc(OC)c1OC (configuration not stated),0,-5,-7,0,-7
CCCC1(C)SC(NC(C)=O)=NN1C(C)=O (configuration not stated),0,4,5,·,5
O=C(NCc1cccnc1)C1CC(=O)N(CCc2ccccc2)C1 (configuration not stated),0,11,17,0,-14
C=CCn1cnc2c(nnn2-c2cc(C)cc(C)c2)c1=O,0,4,9,0,2
CCCCNC(=O)C1(C)CCCCN1C(=O)c1csnn1 (configuration not stated),·,·,-2,44*,-1
COc1ccc(C(=O)Nc2ccc3ccccc3c2)cc1OC,0,-1,-4,0,7
Cc1oc(-c2cccc(C(F)(F)F)c2)nc1CN1CCN(c2ccccn2)CC1,0,-5,10,43*,1
CCOc1ccc(S(=O)(=O)N2CCCCC2)cc1NC(=O)C1CCCC1,·,·,16,43*,2
COc1ccc(N2CCN(CC(=O)NC(=O)NCc3ccccc3)CC2)cc1,0,-1,2,0,-6
COc1ccccc1C(=O)N/N=C/c1ccc2c(c1)OCO2,0,0,-3,0,-7
Cc1c(NC(=O)COC(=O)C23CC4CC(CC(O)(C4)C2)C3)c(=O)n(-c2ccccc2)n1C,0,1,2,44*,-1
COc1ccc(C(=O)NNC(=O)c2cc3ccccc3cc2O)cc1,0,-3,3,0,14
CC(C)[C@H](NC(=O)c1ccccc1)C(=O)OCC(=O)Nc1ccc(S(=O)(=O)N2CCOCC2)cc1,0,1,-4,43*,0
COc1ccc(-c2[nH]ncc2CN(C)CC2CCCCO2)cc1F (configuration not stated),0,3,8,43*,12
CC1CCCC(C)N1C(=C(Cl)Cl)C(=C1SCCS1)[N+](=O)[O-] (configuration not stated),0,3,-2,43*,-1
N#Cc1ccccc1COc1ccc(/C=C/C(=O)O)cc1,0,·,-5,43*,-1
Clc1ccc(-c2noc(CN(Cc3ccccn3)CC3CCCO3)n2)cc1 (configuration not stated),0,-18,4,43*,0
COc1ccc(Oc2ccc(/C=N/NC(=O)c3cccnc3)cc2[N+](=O)[O-])cc1,0,14,-3,43*,-3
O=c1[nH]c(C2CCN(S(=O)(=O)c3ccccc3)CC2)nc2c1nnn2Cc1ccc2c(c1)OCCO2,0,1,-22,0,-9
Cc1cc(C)c2c(n1)SCC(=O)N2CC(=O)Nc1cc(F)ccc1F,0,-1,1,0,-4
Cc1ccccc1NC(=O)COC(=O)c1c(C)nn(-c2ccccc2)c1C,·,·,-1,0,6
COc1ccc(-c2ccc(NC(=O)c3ccco3)cc2)nn1,0,-4,6,1.8*,9
SMILES,Efflux pump mplx,Rtt109 Vps75,ARFGAP1 inh,FGF22 binding,ASAP1 inh
CC(C)OCCCNC(=O)Cc1ccc(F)cc1,0,19,-3,43*,2
Cc1ccc(C(=O)C(NC(=O)c2ccco2)N2CCOCC2)cc1 (configuration not stated),0,4,6,·,5
CCCCn1c(CN2C(=O)c3ccccc3C2=O)nc2ccccc2c1=O,0,5,-3,·,-6
O=C(O)COc1ccccc1/C=N/NC(=O)c1cc(-c2ccc(F)cc2)nc2ccccc12,-1,14,5,1.5*,0
O=C(Cc1cccnc1)N1CC(=O)N2[C@H](CO)[C@@H](c3ccc(C4=CCCCC4)cc3)[C@H]2C1,·,·,·,0,·
C[C@@H]1CN([C@H](C)CO)C(=O)c2cc(NC(=O)Cc3cn(C)c4ccccc34)ccc2O[C@H]1CN(C)S(=O)(=O)c1cn(C)cn1,·,·,·,-1,·
